Broadly, the IC50 is the concentration needed to halve the response being measured. Read a low IC50 as inhibition by little substance. By pA2 is commonly meant the negative logarithm of the molar antagonist concentration that doubles the agonist concentration needed for the same response.

This is an account of results in ChEMBL document CHEMBL1122788, “Quantitative relationships between alpha-adrenergic activity and binding affinity of alpha-adrenoceptor agonists and antagonists” (J Med Chem, 1984).

Assay [1] deals with T1, Adrenergic receptor alpha-2 (Rattus norvegicus, UniProt P22086+P19328+P22909).
T1 sequence (P22086 whole entry): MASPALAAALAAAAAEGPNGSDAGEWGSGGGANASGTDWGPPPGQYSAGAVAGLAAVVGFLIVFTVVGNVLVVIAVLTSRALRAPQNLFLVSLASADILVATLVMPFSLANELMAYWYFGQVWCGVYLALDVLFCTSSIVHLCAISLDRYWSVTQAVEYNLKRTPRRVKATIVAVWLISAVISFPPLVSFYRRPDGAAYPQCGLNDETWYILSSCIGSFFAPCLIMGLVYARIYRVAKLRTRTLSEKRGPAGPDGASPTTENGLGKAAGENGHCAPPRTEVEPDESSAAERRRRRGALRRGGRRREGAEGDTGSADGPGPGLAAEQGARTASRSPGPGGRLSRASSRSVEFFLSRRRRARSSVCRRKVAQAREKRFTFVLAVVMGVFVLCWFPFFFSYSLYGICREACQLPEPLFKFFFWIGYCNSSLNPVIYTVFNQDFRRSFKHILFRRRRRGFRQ
T1 sequence (P19328 whole entry): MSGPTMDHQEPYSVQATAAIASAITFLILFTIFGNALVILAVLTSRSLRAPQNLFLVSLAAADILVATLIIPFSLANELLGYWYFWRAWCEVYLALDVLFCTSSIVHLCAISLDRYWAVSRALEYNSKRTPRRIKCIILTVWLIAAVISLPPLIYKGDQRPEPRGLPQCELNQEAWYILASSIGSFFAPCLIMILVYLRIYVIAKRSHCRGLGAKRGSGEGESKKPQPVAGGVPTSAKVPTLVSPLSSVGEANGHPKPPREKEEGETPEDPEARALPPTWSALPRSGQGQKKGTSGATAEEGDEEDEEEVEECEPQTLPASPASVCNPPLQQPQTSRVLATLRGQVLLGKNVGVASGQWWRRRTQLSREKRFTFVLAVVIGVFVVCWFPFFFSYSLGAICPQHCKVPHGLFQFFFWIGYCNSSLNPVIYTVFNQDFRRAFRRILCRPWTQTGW
T1 sequence (P22909 whole entry): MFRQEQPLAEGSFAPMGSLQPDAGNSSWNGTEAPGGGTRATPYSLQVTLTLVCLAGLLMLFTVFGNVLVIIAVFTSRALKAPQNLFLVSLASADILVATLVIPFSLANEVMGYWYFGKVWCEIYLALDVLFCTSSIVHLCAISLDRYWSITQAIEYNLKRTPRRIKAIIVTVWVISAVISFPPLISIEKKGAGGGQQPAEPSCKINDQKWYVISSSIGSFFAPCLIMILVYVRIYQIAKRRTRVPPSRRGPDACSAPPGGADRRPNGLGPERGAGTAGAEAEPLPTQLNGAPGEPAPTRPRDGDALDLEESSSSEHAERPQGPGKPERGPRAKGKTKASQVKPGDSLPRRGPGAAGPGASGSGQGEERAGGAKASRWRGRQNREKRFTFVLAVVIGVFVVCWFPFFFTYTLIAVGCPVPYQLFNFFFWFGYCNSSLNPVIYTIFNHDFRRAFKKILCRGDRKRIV
In words: Binding affinity against Alpha-2 adrenergic receptor is the ability to inhibit the specific [3H]clonidine binding (0.4 nM) to rat isolated brain membranes by 50% was reported; 1.4*10e-7. Type of assay: tissue-based, Membrane. Summed up:
(§1)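 Whole rat brain (minus cerebellum) from male Wistar rats (200–250 g), homogenized in ice-cold 50 mM Tris-HCl pH 7.7 and washed twice at 50000g. […] Bound ligand was collected by rapid filtration and counted. IC50 was derived by log-probit analysis.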

In assay [2] the target is T2, Adrenergic receptor alpha-1 (Rattus norvegicus, UniProt P15823+P23944+P43140).
T2 sequence (P15823 whole entry): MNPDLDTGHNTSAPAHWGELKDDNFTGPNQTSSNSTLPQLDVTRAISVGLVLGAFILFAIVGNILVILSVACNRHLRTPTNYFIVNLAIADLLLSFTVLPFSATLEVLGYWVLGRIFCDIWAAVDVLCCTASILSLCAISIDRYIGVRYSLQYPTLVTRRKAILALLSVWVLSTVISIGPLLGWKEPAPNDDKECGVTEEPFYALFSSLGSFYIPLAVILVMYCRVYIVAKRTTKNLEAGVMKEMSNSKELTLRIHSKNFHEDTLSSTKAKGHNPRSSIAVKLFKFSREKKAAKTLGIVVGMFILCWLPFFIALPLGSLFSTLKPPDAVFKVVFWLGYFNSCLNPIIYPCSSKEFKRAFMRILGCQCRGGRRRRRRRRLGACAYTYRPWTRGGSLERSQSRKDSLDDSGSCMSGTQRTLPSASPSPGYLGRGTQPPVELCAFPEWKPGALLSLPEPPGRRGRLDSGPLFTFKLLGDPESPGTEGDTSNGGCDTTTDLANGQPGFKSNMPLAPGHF
T2 sequence (P23944 whole entry): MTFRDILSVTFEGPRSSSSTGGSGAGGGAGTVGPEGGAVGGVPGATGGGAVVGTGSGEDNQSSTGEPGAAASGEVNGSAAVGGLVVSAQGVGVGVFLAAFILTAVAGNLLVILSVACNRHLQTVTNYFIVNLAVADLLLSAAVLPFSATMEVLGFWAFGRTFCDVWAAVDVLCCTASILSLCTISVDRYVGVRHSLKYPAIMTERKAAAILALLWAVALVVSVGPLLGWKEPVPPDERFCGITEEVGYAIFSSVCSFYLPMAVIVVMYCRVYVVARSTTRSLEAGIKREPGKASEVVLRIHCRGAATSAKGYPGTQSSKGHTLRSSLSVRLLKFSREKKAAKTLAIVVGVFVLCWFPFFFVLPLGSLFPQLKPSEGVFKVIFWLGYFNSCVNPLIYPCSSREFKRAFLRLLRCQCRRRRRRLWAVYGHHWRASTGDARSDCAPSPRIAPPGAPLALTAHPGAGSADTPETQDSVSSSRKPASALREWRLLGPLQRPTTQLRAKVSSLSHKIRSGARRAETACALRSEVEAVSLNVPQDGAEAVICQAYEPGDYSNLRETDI
T2 sequence (P43140 whole entry): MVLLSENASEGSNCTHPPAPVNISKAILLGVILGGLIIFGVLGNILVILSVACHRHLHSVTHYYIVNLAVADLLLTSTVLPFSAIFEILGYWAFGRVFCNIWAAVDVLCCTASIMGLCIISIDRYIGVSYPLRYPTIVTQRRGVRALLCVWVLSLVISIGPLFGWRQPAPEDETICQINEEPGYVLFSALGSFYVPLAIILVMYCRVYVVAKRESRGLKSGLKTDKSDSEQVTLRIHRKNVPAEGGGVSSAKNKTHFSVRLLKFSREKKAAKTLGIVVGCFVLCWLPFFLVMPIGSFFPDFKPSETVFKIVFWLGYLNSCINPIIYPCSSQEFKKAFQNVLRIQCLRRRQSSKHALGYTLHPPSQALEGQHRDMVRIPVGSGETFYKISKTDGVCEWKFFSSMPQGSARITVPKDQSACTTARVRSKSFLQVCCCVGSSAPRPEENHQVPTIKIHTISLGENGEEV
Kind of assay: Binding affinity against alpha-1 adrenergic receptor is the ability to inhibit the specific [3H]prazosin binding (0.2 nM) to rat isolated brain membranes by 50% was reported; 6.1*10e-5. Type of assay: tissue-based, Membrane.

In assay [3] the test system is Rattus norvegicus. Kind of assay: Hypertensive activity (increase in arterial pressure to 60 mmHg)) after i.v. administration to pithed rats.
Assay [4] has as its system Rattus norvegicus. In words: Hypotensive activity (25% decrease in arterial pressure) after i.v. administration to anesthetized normotensive rats.
Assay [5] addresses T1, Adrenergic receptor alpha-2. Kind of assay: Binding affinity against Alpha-2 adrenergic receptor is the ability to inhibit the specific [3H]-clonidine binding (0.4 nM) to rat isolated brain membranes by 50% was reported; 1*10e-6. It is filed as tissue-based, Membrane. Put shortly: as §1
The target of assay [6] is T2, Adrenergic receptor alpha-1. Kind of assay: Binding affinity against alpha-1 adrenergic receptor is the ability to inhibit the specific [3H]prazosin binding (0.2 nM) to rat isolated brain membranes by 50% was reported; 6.5*10e-5. More on the design: species or system Membrane.
Assay [7] addresses T1, Adrenergic receptor alpha-2. In words: Inhibition of specific [3H]-clonidine binding (0.4 nM) to rat brain membranes alpha-2 adrenoceptor; 2.8*10e-7. It is filed as cell membranes, Membrane.
The target is the same in assay [8]. Kind of assay: Antagonist activity against B-HT 933-induced alpha-2-adrenoceptor-mediated vasoconstriction in pithed normotensive rats. Type of assay: functional.
Assay [9] deals with Adrenergic receptor alpha-2 (Homo sapiens) (UniProt P08913+P18825+P18089). The following applies: Oryctolagus cuniculus.
Assay [10] addresses T2, Adrenergic receptor alpha-1. In words: Binding affinity against alpha-1 adrenergic receptor is the ability to inhibit the specific [3H]prazosin binding (0.2 nM) to rat isolated brain membranes by 50% was reported; 5.8*10e-7. Type of assay: tissue-based, Membrane. Put shortly: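 Whole rat brain (minus cerebellum) from male Wistar rats (200–250 g), homogenized in ice-cold 50 mM Tris-HCl pH 7.7 and washed twice at 50000g. […] Bound ligand was collected by filtration and counted. IC50 was derived by log-probit analysis.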

Assay [11] addresses T1, Adrenergic receptor alpha-2. In words: Binding affinity against Alpha-2 adrenergic receptor is the ability to inhibit the specific [3H]clonidine binding (0.4 nM) to rat isolated brain membranes by 50% was reported; 3.0*10e-8. It is filed as tissue-based, Membrane.
Assay [12] addresses T2, Adrenergic receptor alpha-1. Kind of assay: Binding affinity against alpha-1 adrenergic receptor is the ability to inhibit the specific [3H]prazosin binding (0.2 nM) to rat isolated brain membranes by 50% was reported; 1.6*10e-6. It is filed as tissue-based, Membrane. Put shortly:
(§2)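 Brain membranes were prepared from male Wistar rats (200–250 g, cerebellum removed) in ice-cold 50 mmol/L Tris-HCl, pH 7.7, with two 50000g spins, and used at 1 mg/mL protein (Lowry). […] Bound label was collected by vacuum filtration and counted. IC50 came from log probit analysis.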

For assay [13], the target named is T1, Adrenergic receptor alpha-2. In words: Binding affinity against Alpha-2 adrenergic receptor is the ability to inhibit the specific [3H]clonidine binding (0.4 nM) to rat isolated brain membranes by 50% was reported; 2.5*10e-9. It is filed as tissue-based, Membrane.
Assay [14] concerns the target T2, Adrenergic receptor alpha-1. In words: Binding affinity against alpha-1 adrenergic receptor is the ability to inhibit the specific [3H]prazosin binding (0.2 nM) to rat isolated brain membranes by 50% was reported; 6.6*10e-7. It is filed as tissue-based, Membrane. Put shortly:
as §2

Assay [15] concerns the target T1, Adrenergic receptor alpha-2. Kind of assay: Inhibition of specific [3H]clonidine binding (0.4 nM) to rat brain membranes alpha2 adrenoceptor. Type of assay: cell membranes, Membrane.

`Cc1cccc(C)c1NC1=NCCCS1` [XYLAZINE]: the IC50 was found to be 140 nM in assay [1] and 61000 nM in assay [2]. This molecule had a pC60 with Rattus norvegicus [3] of -0.02 uM kg-1. For the same molecule, in the assay on Rattus norvegicus [4], the pC25 turned out to be 0.62 uM kg-1.
Regarding `Cn1cc2c(NC3=NCCN3)cccc2n1` [INDANIDINE], the IC50 in [5] worked out at 1000 nM; in [6], 65000 nM. The molecule further returned a pC60 with Rattus norvegicus [3] of -0.24 uM kg-1.
In turn, `c1ccc(CC2=NCCN2)cc1` [TOLAZOLINE] yielded a half-maximal inhibitory concentration (IC50) in assay [7] of 280 nM. In assay [8], this molecule showed a pA2 of 5.82. Moreover, in assay [9], the pC30 stood at 6.15.
In turn, `Cc1cc(C(C)(C)C)cc(C)c1CC1=NCCN1` [XYLOMETAZOLINE] returned a 50% inhibitory concentration (IC50) in [10] of 580 nM. The molecule further yielded a pC60 in the assay with Rattus norvegicus [3] of 1.12 uM kg-1. In the assay with Rattus norvegicus [4], the pC25 was determined as 0.26 uM kg-1.
With `c1ccc2c(c1)CCCC2C1=NCCN1` (stereo not drawn) [TETRAHYDROZOLINE], the IC50 in assay [11] worked out at 30 nM; in assay [12], 1600 nM. In addition, the pC60 with Rattus norvegicus [3] was determined as 0.9 uM kg-1. This molecule came in with a pC25 in the assay on Rattus norvegicus [4] of -0.16 uM kg-1.
As for `CC(Oc1c(Cl)cccc1Cl)C1=NCCN1` (stereo not drawn) [LOFEXIDINE], the half-maximal inhibitory concentration (IC50) in assay [13] is 2.5 nM; in assay [14], 660 nM. Besides, the pC60 in the assay on Rattus norvegicus [3] is 1.99 uM kg-1. For the same molecule, the pC25 with Rattus norvegicus [4] is on record as 2.09 uM kg-1.
In assay [15], `c1ccc2c(c1)OCC(CN1CCCCC1)O2` (stereo not drawn) [PIPEROXAN] yielded an IC50 of 140 nM. For the same molecule, in [8], the pA2 is 6.23.
